Test results reported in ChEMBL document CHEMBL2331191, “Design and synthesis of novel 1,2,3-triazole-dithiocarbamate hybrids as potential anticancer agents” (Eur J Med Chem, 2013).

What was measured:
Type in all cases: functional, cell-based
[1] = tested on: MCF7; experiment: Cytotoxicity against human MCF7 cells assessed as growth inhibition after 72 hrs by MTT assay; details: MCF7, 72 h
Outline: (§1)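 Exponentially growing cells were seeded at 5×10^3 per well and held 24 h at 37 °C. Medium was then replaced with fresh medium containing a range of concentrations, and cells were exposed for 72 h. MTT (5 mg/mL) was added for 4 h at 37 °C, formazan was dissolved in DMSO and A570 was read. Triplicate wells per concentration, three experiments. IC50 was taken from dose–response curves of inhibition ratio.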

[2] = Cytotoxicity against human EC109 cells assessed as growth inhibition after 72 hrs by MTT assay; details: ECa-109, 72 h; outline: as §1
[3] = tested on: PC-3; experiment: Cytotoxicity against human PC3 cells assessed as growth inhibition after 72 hrs by MTT assay; details: PC-3, 72 h; outline: as §1
[4] = tested on: MGC-803; experiment: Cytotoxicity against human MGC803 cells assessed as growth inhibition after 72 hrs by MTT assay; details: MGC-803, 72 h; outline: as §1

Structure (SMILES)	IC50 [1] [µM]	IC50 [2] [µM]	IC50 [3] [µM]	IC50 [4] [µM]
CC(C)(C)OC(=O)N1CCN(C(=S)SCc2cn(Cc3ccc(F)cc3)nn2)CC1	3.34	58.9	> 128	1.93
O=C(OCc1ccccc1)N1CCN(C(=S)SCc2cn(Cc3ccc(Cl)cc3)nn2)CC1	27.5	> 128	> 128	31.3
O=C(OCc1ccccc1)N1CCN(C(=S)SCc2cn(Cc3ccc(Cl)c(Cl)c3)nn2)CC1	10.6	29.4	> 128	7.14
Fc1ccccc1Cn1cc(CSC(=S)N2CCNCC2)nn1	33.2	> 128	56.2	19.4
COc1cc(Cn2cc(CSC(=S)N3CCN(C(=O)OCc4ccccc4)CC3)nn2)cc(OC)c1OC	> 128	> 128	> 128	10.9
Cc1ccc(-n2cc(CSC(=S)N3CCN(C(=O)OC(C)(C)C)CC3)nn2)cc1	74.2	114	> 128	48.3
CC(C)(C)OC(=O)N1CCN(C(=S)SCc2cn(-c3cccc(C(F)(F)F)c3)nn2)CC1	80.4	69.3	> 128	66.8
CC(C)(C)OC(=O)N1CCN(C(=S)SCc2cn(Cc3ccc(Cl)cc3)nn2)CC1	2.96	> 128	> 128	9.79
COc1cc(Cn2cc(CSC(=S)N3CCNCC3)nn2)cc(OC)c1OC	–	> 128	> 128	–
CC(C)(C)OC(=O)N1CCN(C(=S)SCc2cn(CCOc3ccc4ccc(=O)oc4c3)nn2)CC1	79.8	> 128	> 128	67
COc1ccc(Cn2cc(CSC(=S)N3CCN(C(=O)OC(C)(C)C)CC3)nn2)cc1	4.96	36.8	> 128	22.8
CC(C)(C)OC(=O)N1CCN(C(=S)SCc2cn(Cc3ccc(Cl)c(Cl)c3)nn2)CC1	19.1	> 128	> 128	33.7
Fc1ccc(Cn2cc(CSC(=S)N3CCNCC3)nn2)cc1	49.9	> 128	> 128	32.5
CC(C)(C)OC(=O)N1CCN(C(=S)SCc2cn(Cc3cc(=O)oc4cc(O)ccc34)nn2)CC1	10.4	> 128	36.8	4.96
S=C(SCc1cn(Cc2ccc(Cl)c(Cl)c2)nn1)N1CCNCC1	–	> 128	–	–
Cc1cc(=O)oc2cc(OCCn3cc(CSC(=S)N4CCN(C(=O)OC(C)(C)C)CC4)nn3)ccc12	90.4	> 128	> 128	76.9

Structure (SMILES)	IC50 [1] [µM]	IC50 [2] [µM]	IC50 [3] [µM]	IC50 [4] [µM]
Cc1ccc(Cn2cc(CSC(=S)N3CCN(C(=O)OC(C)(C)C)CC3)nn2)cc1	19.7	47.9	17.2	3.49
O=C(OCc1ccccc1)N1CCN(C(=S)SCc2cn(Cc3ccccc3Cl)nn2)CC1	21.4	56.8	> 128	15.5
Cc1ccc(Cn2cc(CSC(=S)N3CCN(C(=O)OCc4ccccc4)CC3)nn2)cc1	37.8	32.6	> 128	9.37
CC(C)(C)OC(=O)N1CCN(C(=S)SCc2cn(-c3ccccc3F)nn2)CC1	89.6	> 128	> 128	119
S=C(SCc1cn(Cc2ccccc2Cl)nn1)N1CCNCC1	38.9	> 128	–	45.2
O=c1[nH]cc(F)c(=O)[nH]1 [FLUOROURACIL]	–	3.34	27.1	7.01
COc1cc(Cn2cc(CSC(=S)N3CCN(C(=O)OC(C)(C)C)CC3)nn2)cc(OC)c1OC	22.7	44.4	> 128	27.3
COc1ccc(-n2cc(CSC(=S)N3CCN(C(=O)OC(C)(C)C)CC3)nn2)cc1	93	> 128	> 128	87.3
O=C(OCc1ccccc1)N1CCN(C(=S)SCc2cn(Cc3ccc(F)cc3)nn2)CC1	10.3	32	> 128	17.6
O=C(OCc1ccccc1)N1CCN(C(=S)SCc2cn(Cc3ccccc3F)nn2)CC1	7.95	27	68.3	5.06
Cc1ccc(Cn2cc(CSC(=S)N3CCNCC3)nn2)cc1	53.2	> 128	19.8	64.3
S=C(SCc1cn(Cc2ccc(Cl)cc2)nn1)N1CCNCC1	–	> 128	> 128	–
COc1ccc(Cn2cc(CSC(=S)N3CCNCC3)nn2)cc1	–	> 128	> 128	–
COc1ccc(Cn2cc(CSC(=S)N3CCN(C(=O)OCc4ccccc4)CC3)nn2)cc1	30.5	58.3	> 128	23.8
CC(C)(C)OC(=O)N1CCN(C(=S)SCc2cn(Cc3ccccc3F)nn2)CC1	5.67	2.44	11.6	–
